According to ChEMBL document CHEMBL1800018, “Discovery of a series of imidazo[4,5-b]pyridines with dual activity at angiotensin II type 1 receptor and peroxisome proliferator-activated receptor-γ” (J Med Chem, 2011):
The source made the active and inactive calls. No cut-off for these calls is given here.

Columns and labels:
Rattus norvegicus [1] = experiment: Antidiabetic activity in ZDF rat assessed as triglyceride level at 3 mg/kg, po QD for 40 days (reference value: 618+/-52 mg/dL); assay type: functional
[2] = AUC in rat at 1 mg/kg, iv; assay type: ADME, organism-based; set-up: dose 1 mg/kg, route intravenous; details: plasma
[3] = AUC in rat at 5 mg/kg, po; assay type: ADME, organism-based; set-up: dose 5 mg/kg, route oral; details: plasma
[4] = molecular target: T1, Type-1 angiotensin II receptor (Homo sapiens, UniProt P30556); experiment: Displacement of [125I]Tyr4-Sar1,Ile8-Angiotensin II from human Angiotensin 1 receptor after 60 mins by scintillation counting
T1 sequence (P30556 whole entry): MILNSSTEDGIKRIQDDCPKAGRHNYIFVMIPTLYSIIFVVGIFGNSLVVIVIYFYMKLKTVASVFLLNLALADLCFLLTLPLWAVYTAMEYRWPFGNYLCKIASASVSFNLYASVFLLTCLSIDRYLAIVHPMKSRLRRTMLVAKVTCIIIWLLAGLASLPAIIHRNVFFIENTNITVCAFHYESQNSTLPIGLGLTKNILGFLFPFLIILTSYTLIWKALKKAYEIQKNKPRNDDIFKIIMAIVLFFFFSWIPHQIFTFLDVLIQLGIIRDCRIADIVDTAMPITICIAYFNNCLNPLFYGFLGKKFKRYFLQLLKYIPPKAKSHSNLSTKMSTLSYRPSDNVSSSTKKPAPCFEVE

Rattus norvegicus [5] = experiment: Antidiabetic activity in ZDF rat assessed as blood glucose level at 1 mg/kg, po QD for 40 days (reference value: 771+/-60 mg/dL); assay type: functional
Rattus norvegicus [6] = experiment: Antihypertensive activity in po dosed SHR rat assessed as decrease in arterial blood pressure administered as single dose; assay type: functional, organism-based; details: Artery
Summary of the method: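 SHR carried aortic radiotelemetry transmitters implanted under Telazol anesthesia and recovered for at least 1 week. Rats were randomized by 2 h baseline mean BP. Each received vehicle by oral gavage on Day 0 and a single drug dose (0.3–10 mg/kg) on Day 1, with BP followed 20 h each day. The change was taken as Day 1 minus Day 0, n = 8/group.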

Rattus norvegicus [7] = experiment: Antidiabetic activity in ZDF rat assessed as body weight gain at 0.1 mg/kg, po QD for 40 days (reference value: 133+/-9 g); assay type: functional
Summary of the method: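 Male ZDF rats, starting at about 6 weeks old, were dosed orally once daily for 40 days in 1.5% CMC/0.2% Tween 20 suspension, n = 8/group. Body weight was followed over the study. Gain was calculated per animal from day 0 to day 40 and compared with vehicle and pioglitazone (3 mg/kg) groups. Data are mean ± SEM.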

AUC [2]: 1220 ng·h/mL
AUC [3]: 4950 ng·h/mL
IC50 [4]: 1.6 nM
Structure (SMILES): CCc1nc2c(C)cc(CC(C)C)nc2n1[C@H]1CCc2cc(-c3ccccc3-c3nnn[nH]3)ccc21
Activity (Rattus norvegicus [1]): 734 mg/dL
Activity (Rattus norvegicus [5]): 612 mg/dL
Activity (Rattus norvegicus [6]): Active
Activity (Rattus norvegicus [7]): 128 g
